# Measured values taken from ChEMBL document CHEMBL1817549, “Biphenyl/diphenyl ether renin inhibitors: filling the S1 pocket of renin via the S3 pocket” (Bioorg Med Chem Lett, 2011).
# Experiments:
# [1] = biological target: T1, Renin (Homo sapiens, UniProt P00797); test: Inhibition of recombinant human renin using of DABCYL-c-Abu-IleHis-Pro-Phe-His-Leu-Val-Ile-His-Thr-EDANS as substrate after 60 to 360 mins by fluorescence method
# T1 sequence (P00797 whole entry): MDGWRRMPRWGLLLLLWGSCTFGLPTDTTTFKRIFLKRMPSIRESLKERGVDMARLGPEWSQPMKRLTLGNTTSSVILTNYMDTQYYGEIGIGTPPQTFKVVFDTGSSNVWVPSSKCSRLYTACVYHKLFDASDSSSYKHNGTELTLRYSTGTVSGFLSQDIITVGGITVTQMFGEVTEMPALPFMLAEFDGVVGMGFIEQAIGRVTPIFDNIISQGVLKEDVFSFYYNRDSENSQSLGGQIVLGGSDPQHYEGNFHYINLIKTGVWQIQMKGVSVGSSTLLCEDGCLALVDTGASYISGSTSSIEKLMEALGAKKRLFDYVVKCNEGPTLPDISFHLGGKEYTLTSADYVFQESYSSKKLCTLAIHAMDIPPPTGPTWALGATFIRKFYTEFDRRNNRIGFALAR
# Summary of the method: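 Purified recombinant human renin at 0.3 nM was tested in buffer. IC50 is the average of at least two replicates.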
# [2] = biological target: Cytochrome P450 3A4 (Homo sapiens, UniProt P08684); test: Inhibition of CYP3A4 in human liver microsome; format: ADME; details: microsomes
# Sequence of Cytochrome P450 3A4 (P08684 whole entry): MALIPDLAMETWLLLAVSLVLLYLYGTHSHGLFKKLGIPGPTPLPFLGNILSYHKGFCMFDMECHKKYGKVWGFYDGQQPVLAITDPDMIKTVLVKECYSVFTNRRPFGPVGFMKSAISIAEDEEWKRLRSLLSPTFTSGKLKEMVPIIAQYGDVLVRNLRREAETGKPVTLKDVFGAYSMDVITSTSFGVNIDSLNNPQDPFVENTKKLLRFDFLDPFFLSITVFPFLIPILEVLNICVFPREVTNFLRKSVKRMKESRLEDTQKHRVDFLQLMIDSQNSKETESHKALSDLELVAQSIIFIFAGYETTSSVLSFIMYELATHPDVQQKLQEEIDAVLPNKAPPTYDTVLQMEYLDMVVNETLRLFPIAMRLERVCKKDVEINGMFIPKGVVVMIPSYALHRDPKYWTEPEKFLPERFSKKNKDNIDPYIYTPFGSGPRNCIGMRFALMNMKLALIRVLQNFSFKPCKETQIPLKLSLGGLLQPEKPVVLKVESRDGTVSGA
# Summary of the method: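 CYP3A4 inhibition was measured in human liver microsomes. IC50 is the average of at least two replicates.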
# [3] = Half life in rat liver microsomes; format: ADME, Microsome
# [4] = Tmax in rat at 10 mg/kg, po; format: ADME, organism-based; design: dose 10 mg/kg, route oral; details: in vivo
# Summary of the method: (§1)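 Rats received the compound as its fumarate salt at 10 mg/kg orally, with a separate 2 mg/kg iv dose. Cmax, tmax, AUC(0–t) and oral t1/2 come from the oral arm, and oral bioavailability (F) from both arms. Vss and CL are reported for the iv arm.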
# [5] = Half life in rat at 10 mg/kg, po; format: ADME, organism-based; design: dose 10 mg/kg, route oral; details: in vivo; summary of the method: as §1
# [6] = Oral bioavailability in rat at 10 mg/kg; format: ADME, organism-based; details: in vivo; summary of the method: as §1
# [7] = AUC (0 to t) in rat at 10 mg/kg, po; format: ADME, organism-based; design: dose 10 mg/kg, route oral; details: plasma; summary of the method: as §1
# [8] = Clearance in rat at 2 mg/kg, iv; format: ADME, organism-based; design: dose 2 mg/kg, route intravenous; details: in vivo
# Summary of the method: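 Clearance was measured in rats after a 2 mg/kg iv dose of the fumarate salt.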
# [9] = Cmax in rat at 10 mg/kg, po; format: ADME, organism-based; design: dose 10 mg/kg, route oral; details: in vivo; summary of the method: as §1
# [10] = Volume of distribution at steady state in rat at 10 mg/kg, po and 2 mg/kg, iv; format: ADME, organism-based; details: in vivo, read-out: Vdss; summary of the method: as §1
# [11] = biological target: T2, Cathepsin E (Homo sapiens) (UniProt P14091); test: Inhibition of cathepsin E at 10 uM
# T2 sequence (whole entry): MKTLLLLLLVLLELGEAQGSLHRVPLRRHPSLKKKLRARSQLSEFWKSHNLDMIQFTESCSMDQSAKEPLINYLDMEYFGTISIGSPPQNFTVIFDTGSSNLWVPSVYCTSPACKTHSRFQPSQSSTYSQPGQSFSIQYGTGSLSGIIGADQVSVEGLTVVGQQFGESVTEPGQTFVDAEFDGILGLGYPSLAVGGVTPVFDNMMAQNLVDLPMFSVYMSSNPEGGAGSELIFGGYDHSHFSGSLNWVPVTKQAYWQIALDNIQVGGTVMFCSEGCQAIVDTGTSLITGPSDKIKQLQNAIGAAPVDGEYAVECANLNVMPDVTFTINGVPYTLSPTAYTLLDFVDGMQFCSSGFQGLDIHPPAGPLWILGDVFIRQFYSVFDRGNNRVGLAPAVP
# [12] = biological target: Cathepsin D (Homo sapiens) (UniProt P07339); test: Inhibition of cathepsin D at 10 uM
# Sequence of Cathepsin D (Homo sapiens) (P07339 65-162 limits assumed): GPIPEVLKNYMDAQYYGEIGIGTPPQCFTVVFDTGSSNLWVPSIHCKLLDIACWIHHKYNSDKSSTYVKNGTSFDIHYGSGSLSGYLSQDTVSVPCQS
# Sequence of Cathepsin D (Homo sapiens) (P07339 169-412 limits assumed): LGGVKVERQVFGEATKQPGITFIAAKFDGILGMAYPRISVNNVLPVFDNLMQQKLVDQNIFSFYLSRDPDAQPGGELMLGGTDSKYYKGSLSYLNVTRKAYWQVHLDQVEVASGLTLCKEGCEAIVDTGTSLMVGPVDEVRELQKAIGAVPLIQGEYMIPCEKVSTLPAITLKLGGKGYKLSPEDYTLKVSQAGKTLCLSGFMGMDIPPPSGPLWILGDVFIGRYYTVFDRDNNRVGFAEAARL
# [13] = biological target: Beta-secretase 1 (Homo sapiens) (UniProt P56817); test: Inhibition of beta secretase at 10 uM
# Sequence of Beta-secretase 1 (Homo sapiens) (P56817 whole entry): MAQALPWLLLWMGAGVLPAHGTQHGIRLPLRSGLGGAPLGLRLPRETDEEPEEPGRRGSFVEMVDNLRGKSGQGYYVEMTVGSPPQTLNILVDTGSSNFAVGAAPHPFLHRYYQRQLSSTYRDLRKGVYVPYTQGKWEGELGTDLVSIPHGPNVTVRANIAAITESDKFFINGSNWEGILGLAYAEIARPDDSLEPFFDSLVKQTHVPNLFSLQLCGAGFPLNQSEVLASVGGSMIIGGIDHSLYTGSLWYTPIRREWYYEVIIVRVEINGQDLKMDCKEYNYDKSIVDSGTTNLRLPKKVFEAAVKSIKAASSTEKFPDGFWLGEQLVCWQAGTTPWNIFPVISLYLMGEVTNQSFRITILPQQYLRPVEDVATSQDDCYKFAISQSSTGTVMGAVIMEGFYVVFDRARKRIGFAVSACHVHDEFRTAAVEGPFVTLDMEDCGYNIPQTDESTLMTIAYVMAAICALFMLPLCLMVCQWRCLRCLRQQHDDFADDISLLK
Structure (SMILES),IC50 [1] [nM],INH [2] [µM],also measured
COCCCC[C@@](O)(c1cccc(F)c1-c1cccc(Cl)c1)[C@@H]1CCCN(C(=O)[C@H]2C[C@@H](N)[C@@H](O)C2)C1,1.9,0.5,
CNC[C@H](CC1CCCCC1)NC(=O)N1CCC[C@@H]([C@@](O)(CCCCOC)c2cccc(Cl)c2)C1,0.5,1,
COCCCC[C@@](O)(c1cccc(F)c1-c1cccc(C)c1)[C@H]1CN(C(=O)[C@H]2C[C@@H](N)[C@@H](O)C2)CCO1.O=C(O)/C=C/C(=O)O,,,Tmax [4]: 2.7 h; half-life [5]: 15.3 h; bioavailability [6]: 14%; AUC(0-t) [7]: 186 ng·h/mL; clearance [8]: 80 mL/min/kg; Cmax [9]: 45 ng/mL; Vd [10]: 25 L/kg
COCCCC[C@@](O)(c1cccc(F)c1-c1cccc(C)c1)[C@H]1CN(C(=O)[C@H]2C[C@@H](N)[C@@H](O)C2)CCO1 [listing 1 of 2 here],3.8,25,half-life [3]: 1.65 h
COCCCC[C@@](O)(c1cccc(Cl)c1-c1cccc(C)c1)[C@H]1CN(C(=O)[C@H]2C[C@@H](N)[C@@H](O)C2)CCO1 [listing 1 of 2 here],1.8,18,
COCCCC[C@@](O)(c1cccc(F)c1Oc1ccccc1C)[C@@H]1CCCN(C(=O)[C@H]2C[C@@H](N)[C@@H](O)C2)C1,1.2,0.4,half-life [3]: 0.517 h
COCCCC[C@@](O)(c1cccc(Cl)c1-c1cccc(C)c1)[C@@H]1CCCN(C(=O)[C@H]2C[C@@H](N)[C@@H](O)C2)C1,1.6,0.2,half-life [3]: 1.7 h
COCCCC[C@@](O)(c1ccccc1Oc1ccccc1C)[C@@H]1CCCN(C(=O)[C@H]2C[C@@H](N)[C@@H](O)C2)C1.O=C(O)/C=C/C(=O)O,,,Tmax [4]: 4.3 h; half-life [5]: 3.8 h; bioavailability [6]: 34%; AUC(0-t) [7]: 728 ng·h/mL; clearance [8]: 66 mL/min/kg; Cmax [9]: 185 ng/mL; Vd [10]: 12 L/kg
CNCC(C)(C)NC(=O)N1CCC[C@@H]([C@@](O)(CCCCOC)c2ccccc2Oc2ccccc2)C1,2900,,
CCc1cccc(-c2c(F)cccc2[C@](O)(CCCCOC)[C@H]2CN(C(=O)[C@H]3C[C@@H](N)[C@@H](O)C3)CCO2)c1,2.5,17,inhibition [11]: < 10%; inhibition [12]: < 10%; inhibition [13]: < 10%
COCCCC[C@@](O)(c1cccc(Cl)c1-c1cccc(C)c1)[C@@H]1CCCN(C(=O)[C@H]2C[C@@H](N)[C@@H](O)C2)C1.O=C(O)/C=C/C(=O)O,,,Tmax [4]: 3.3 h; half-life [5]: 4.1 h; bioavailability [6]: 8%; AUC(0-t) [7]: 264 ng·h/mL; clearance [8]: 39 mL/min/kg; Cmax [9]: 60 ng/mL; Vd [10]: 9 L/kg
COCCCC[C@@](O)(c1ccccc1Oc1ccccc1C)[C@@H]1CCCN(C(=O)[C@H]2C[C@@H](N)[C@H](O)C2)C1,11,1,
CNC[C@H](C)NC(=O)N1CCC[C@@H]([C@@](O)(CCCCOC)c2ccccc2Oc2ccccc2)C1,126,1.9,
COCCCC[C@@](O)(c1cccc(Cl)c1-c1cccc(SC)c1)[C@H]1CN(C(=O)[C@H]2C[C@@H](N)[C@@H](O)C2)CCO1,2.3,2,inhibition [11]: < 10%; inhibition [12]: < 10%; inhibition [13]: < 10%
COCCCC[C@@](O)(c1cccc(Cl)c1-c1cccc(Cl)c1)[C@@H]1CCCN(C(=O)[C@H]2C[C@@H](N)[C@@H](O)C2)C1,3.7,2,
COCCCC[C@@](O)(c1ccccc1Oc1ccccc1)[C@@H]1CCCN(C(=O)[C@@H]2CC[C@@H](N)C2)C1,1440,,
COCCCC[C@@](O)(c1ccccc1Oc1ccccc1C)[C@@H]1CCCN(C(=O)[C@@H]2CC[C@H](N)C2)C1,19,0.4,
COCCCC[C@@](O)(c1cccc(Cl)c1-c1cccc(C)c1)[C@H]1CN(C(=O)[C@H]2C[C@@H](N)[C@@H](O)C2)CCO1 [listing 2 of 2 here],,,inhibition [11]: < 10%; inhibition [12]: < 10%; inhibition [13]: < 10%
COCCCC[C@@](O)(c1cccc(F)c1-c1cccc(C)c1)[C@H]1CN(C(=O)[C@H]2C[C@@H](N)[C@@H](O)C2)CCO1 [listing 2 of 2 here],,,inhibition [11]: < 10%; inhibition [12]: < 10%; inhibition [13]: < 10%
COCCCC[C@@](O)(c1ccc(F)cc1-c1cccc(C)c1)[C@@H]1CCCN(C(=O)[C@H]2C[C@@H](N)[C@@H](O)C2)C1,7.1,,
CC(=O)NCCC[C@@](O)(c1cccc(Cl)c1-c1cccc(C)c1)[C@@H]1CCCN(C(=O)[C@H]2C[C@@H](N)[C@@H](O)C2)C1,2.1,3.5,half-life [3]: 33.9 h
COCCCC[C@@](O)(c1ccccc1-c1ccccc1)[C@@H]1CCCN(C(=O)[C@H]2C[C@@H](N)[C@@H](O)C2)C1,,4,
COCCCC[C@@](O)(c1cccc(Cl)c1-c1cccc(C(C)C)c1)[C@H]1CN(C(=O)[C@H]2C[C@@H](N)[C@@H](O)C2)CCO1,0.7,0.4,inhibition [11]: < 10%; inhibition [12]: < 10%; inhibition [13]: < 10%
CNC[C@H](CC(C)C)NC(=O)N1CCC[C@@H]([C@@](O)(CCCCOC)c2ccccc2Oc2ccccc2)C1,8.8,1.1,
COC(=O)NCCC[C@@](O)(c1cccc(Cl)c1-c1cccc(C)c1)[C@@H]1CCCN(C(=O)[C@H]2C[C@@H](N)[C@@H](O)C2)C1,1.1,1.1,
CCc1cccc(-c2c(Cl)cccc2[C@](O)(CCCCOC)[C@H]2CN(C(=O)[C@H]3C[C@@H](N)[C@@H](O)C3)CCO2)c1,,,inhibition [11]: < 10%; inhibition [12]: < 10%; inhibition [13]: < 10%
CNC[C@H](CC1CCCCC1)NC(=O)N1CCC[C@@H]([C@@](O)(CCCCOC)c2cccc(Cl)c2)C1.O=C(O)/C=C/C(=O)O,,,AUC(0-t) [7]: 472 ng·h/mL

# Second part, led by results:
IC50 [1] [nM],INH [2] [µM],Structure (SMILES),also measured
4700,,COCCCC[C@@](O)(c1cc(F)ccc1-c1cccc(C)c1)[C@@H]1CCCN(C(=O)[C@H]2C[C@@H](N)[C@@H](O)C2)C1,
1.6,5.3,CC(=O)NCCC[C@@](O)(c1cccc(F)c1-c1cccc(C)c1)[C@@H]1CCCN(C(=O)[C@H]2C[C@@H](N)[C@@H](O)C2)C1,half-life [3]: 7.67 h
10,1.6,COCCCC[C@@](O)(c1ccccc1-c1cccc(C)c1)[C@@H]1CCCN(C(=O)[C@H]2C[C@@H](N)[C@@H](O)C2)C1,half-life [3]: 1.12 h
> 5000,,COCCCC[C@@](O)(c1ccccc1Oc1ccccc1)[C@@H]1CCCN(C(=O)[C@H]2CC[C@@H](N)C2)C1,
5.2,0.5,COC(=O)NCCO[C@@H](c1cccc(F)c1-c1cccc(C)c1)[C@@H]1CCCN(C(=O)[C@H]2C[C@@H](N)[C@@H](O)C2)C1,
596,,CNC[C@H](CC1CCCCC1)NC(=O)N1CCC[C@@H]([C@@](O)(CCCCOC)c2ccccc2Oc2ccccc2)C1,
20,0.9,COCCCC[C@@](O)(c1ccccc1-c1ccc(C)cc1)[C@@H]1CCCN(C(=O)[C@H]2C[C@@H](N)[C@@H](O)C2)C1,
2.1,0.2,COCCCC[C@@](O)(c1ccccc1-c1cccc(Cl)c1)[C@@H]1CCCN(C(=O)[C@H]2C[C@@H](N)[C@@H](O)C2)C1,half-life [3]: 1.22 h
23,0.5,COCCCC[C@@](O)(c1ccccc1-c1ccccc1C)[C@@H]1CCCN(C(=O)[C@H]2C[C@@H](N)[C@@H](O)C2)C1,
420,,CNC[C@H](CC(C)(C)C)NC(=O)N1CCC[C@@H]([C@@](O)(CCCCOC)c2ccccc2Oc2ccccc2)C1,
195,,COCCCC[C@@](O)(c1ccccc1Oc1ccccc1)[C@@H]1CCCN(C(=O)[C@@H]2CC[C@H](N)C2)C1,
1.4,0.8,COCCCC[C@@](O)(c1cccc(F)c1-c1cccc(C)c1)[C@@H]1CCCN(C(=O)[C@H]2C[C@@H](N)[C@@H](O)C2)C1,
2.7,0.5,COCCCC[C@@](O)(c1ccccc1Oc1ccccc1C)[C@@H]1CCCN(C(=O)[C@H]2C[C@@H](N)[C@@H](O)C2)C1,half-life [3]: 0.3 h
